According to PMC9716449 (International Journal of Tryptophan Research : IJTR, 2022):
“Also recorded” adds a separate entry of the source. Each block holds one compound with its values, some of them ahead of it.

Tests used:
A172 (TDO) = assay: Cell-based Kyn production assay in A172 cells; design: species or system human; settings: A172 cells expressing TDO
Method in brief: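 TDO-dependent Kyn production: A172 cells were seeded and grown 24 h, exposed to test compound for 1 h, then given L-Trp (final 524 μM) without cytokine and cultured 24 h. Kyn was detected by Ehrlich reaction, adding aqueous 7% CCl₃COOH mixed 2:5 with 2% p-dimethylaminobenzaldehyde in acetic acid, and absorbance read at 460 nm. Triplicate samples; 3 independent experiments.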

[1] = tested on: A172 cells expressing IDO1 and TDO; assay: Kyn production in A172 cells expressing IDO1 and TDO by IFN-γ stimulation; type: cell-based, human; settings: IFN-γ 10 ng/mL; 524 μM L-Trp, 24 hours
Method in brief: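 A172 cells, grown 24 h after seeding, were given test compound 1 h before co-addition of L-Trp (final 524 μM) and IFN-γ (final 10 ng/mL) to express IDO1 and TDO. After 24 h, Kyn was quantified by Ehrlich reaction (CCl₃COOH plus p-dimethylaminobenzaldehyde in acetic acid) at 460 nm. IFN-γ-stimulated, DMSO-treated cells served as control. Triplicates; 3 independent experiments.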

rhTDO [2] = molecular target: T1, rhTDO (Homo sapiens, UniProt P48775); assay: Kinetics analysis; type: biochemical; settings: Lineweaver-Burk plot; 680C91 0.5 and 1 μM, PVZB3001 1 and 2 μM
T1 sequence (P48775 whole entry): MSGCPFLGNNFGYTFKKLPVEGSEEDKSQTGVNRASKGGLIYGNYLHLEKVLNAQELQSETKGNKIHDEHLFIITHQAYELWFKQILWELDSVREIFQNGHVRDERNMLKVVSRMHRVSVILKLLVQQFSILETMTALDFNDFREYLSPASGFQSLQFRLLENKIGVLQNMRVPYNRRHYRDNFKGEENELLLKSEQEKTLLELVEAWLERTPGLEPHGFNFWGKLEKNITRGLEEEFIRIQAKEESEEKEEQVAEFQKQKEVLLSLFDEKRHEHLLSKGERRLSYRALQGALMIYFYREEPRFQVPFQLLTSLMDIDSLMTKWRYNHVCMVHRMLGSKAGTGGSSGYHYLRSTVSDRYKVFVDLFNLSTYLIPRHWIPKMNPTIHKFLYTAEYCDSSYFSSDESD
Method in brief: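 Mode of inhibition was taken from Lineweaver–Burk plots of the recombinant human enzyme, plotting inverse initial rate against inverse L-Trp concentration with or without test compound. DMSO served as control.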

rhIDO1 = rhIDO1 (Homo sapiens, UniProt P14902); assay: Enzyme assay; type: biochemical; settings: read-out: IC50 value on rhIDO1; cell-free; 200 μM L-Trp
rhIDO1, sequence (P14902 whole entry): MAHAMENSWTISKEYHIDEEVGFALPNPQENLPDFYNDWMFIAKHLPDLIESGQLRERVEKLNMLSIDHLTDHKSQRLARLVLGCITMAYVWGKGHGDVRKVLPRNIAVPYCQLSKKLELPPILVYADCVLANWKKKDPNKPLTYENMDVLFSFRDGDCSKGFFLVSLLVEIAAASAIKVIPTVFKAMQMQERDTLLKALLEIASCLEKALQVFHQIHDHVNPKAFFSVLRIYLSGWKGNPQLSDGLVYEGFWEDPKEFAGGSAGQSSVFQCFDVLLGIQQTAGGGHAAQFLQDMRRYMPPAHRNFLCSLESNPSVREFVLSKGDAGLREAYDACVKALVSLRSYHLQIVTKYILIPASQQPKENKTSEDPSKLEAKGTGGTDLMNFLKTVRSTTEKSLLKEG

TDO [3] = assay: TDO mRNA expression in A172 cells; type: cell-based, human; settings: for TDO expression: mRNA and Western blot (Supplemental Figure 2)
NK-92MI cells [4] = assay: Granzyme B production assay in NK-92MI; type: cell-based, human; settings: NK-92MI treated with Kyn 72 h, then 5.5 h fresh medium; ELISA
Method in brief: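 NK-92MI cells were pre-cultured for 72 h with Kyn, then moved to fresh medium without Kyn for 5.5 h. Culture supernatant was collected and granzyme B quantified with a human granzyme B ELISA following the kit protocol.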

NK-92MI cells [5] = assay: NK-92MI viability after addition of Kyn; type: cell-based, human; settings: 72 h after addition of Kyn
rhTDO [6] = molecular target: T1, rhTDO; assay: Enzyme assay; type: biochemical
CT26-Ido1 tumors = assay: Antitumor activity in mice bearing CT26-Ido1 tumors; type: in vivo, mouse; settings: oral, 50.0 mg/kg
Method in brief: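 Female BALB/c mice (6 weeks) received 1 × 10⁵ CT26-Ido1 cells s.c. in the right and left dorsal regions. On day 6 they were randomised (n = 8) to vehicle or 12.5, 25 or 50 mg/kg p.o. once daily. Caliper diameters were taken every 2 days to day 14, with V = (W² × L)/2. Tumours were weighed on day 14 and %IR was taken from mean tumour weights versus vehicle. Body weight every 2 days was expressed relative to day 1. Tumour Kyn and Trp were measured by ELISA after dissociation in PBS.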

TDO [7] = assay: Western blot of TDO protein in A172 cells; type: cell-based, human; settings: at 1000 nM
Method in brief: (§1)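 Cells were lysed in RIPA buffer with protease inhibitors. Lysate (20–30 μg protein/lane) was separated by polyacrylamide gel electrophoresis and transferred to PVDF. Membranes were blocked with 5% skim milk or a signal-enhancing blocking reagent, then probed with primary antibody overnight at 4°C and secondary antibody 1 h at room temperature. Bands were visualised by ECL imaging.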

ERK1/2 = assay: Western blot of ERK1/2 phosphorylation in A172 cells; type: cell-based, human
Method in brief: as §1

A172 cells = assay: Cell viability assay; type: cell-based, human
Method in brief: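 A172 cells were seeded and grown 24 h, then given test compound for 1 h before L-Trp (final 524 μM), with no IFN-γ. After 24 h of culture, WST-8 was added for 40–60 min at 37°C and absorbance read at 450 nm. Triplicate samples; 3 independent experiments.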

Inhibition pattern against TDO (rhTDO [2]): competitive inhibition
IC50 (rhIDO1): > 10 µM
Structure (SMILES): Fc1ccc2c(/C=C/c3cccnc3)c[nH]c2c1 [680C91]
Kyn production in A172 cells (in words) (A172 (TDO)): reduced
Kyn production in A172 cells expressing both IDO1 and TDO (in words) [1]: decreased Kyn production; also recorded: Partial inhibition of Kyn production

Structure (SMILES): Cc1cc(C(=O)NOCCO)c(Nc2ccc(I)cc2F)n(C)c1=O [AZD8330]
Kyn production in A172 cells (in words) (A172 (TDO)): attenuated Kyn production
TDO expression (TDO [3]): reduction of TDO expression

Structure (SMILES): Nc1ccccc1C(=O)CC(N)C(=O)O (stereo not shown) [Kyn, Kynurenine]
Granzyme B production (NK-92MI cells [4]): reduced
Viability of NK-92MI cells (NK-92MI cells [5]): reduced

Structure (SMILES): Cn1c(=O)c(F)c(Nc2ccc(I)cc2F)c2c(=O)n(C[C@@H](O)CO)cnc21 [TAK-733]
Kyn production in A172 cells (in words) (A172 (TDO)): attenuated Kyn production
TDO expression (TDO [3]): reduction of TDO expression

Enzymatic activity of TDO (rhTDO [6]; at 1 μM or higher concentrations): inhibited the enzymatic activity of TDO
Structure (SMILES): NS(=O)(=O)NCCNc1nonc1C(=NO)Nc1ccc(F)c(Br)c1 [epacadostat]
Antitumor effect (CT26-Ido1 tumors): moderate effect without statistical significance
Kyn production in A172 cells expressing both IDO1 and TDO (in words) [1]: decreased Kyn production; also recorded: inhibited Kyn production more effectively

Inhibitory activity against rhTDO (in words) (rhTDO [6]; cell-free assay): did not inhibit
Structure (SMILES): CC(=O)Nc1cccc(-n2c(=O)n(C3CC3)c(=O)c3c(Nc4ccc(I)cc4F)n(C)c(=O)c(C)c32)c1 [trametinib]
TDO protein expression (TDO [7]): downregulated
Kyn production in A172 cells (in words) (A172 (TDO)): decreased Kyn production in a dose-dependent manner
TDO mRNA expression (TDO [3]; at 100 nM): downregulated
ERK1/2 phosphorylation (ERK1/2): inhibition of ERK1/2 phosphorylation
Cell viability of A172 cells (in words) (A172 cells): without reducing cell viability
